CHOP UPR activ – activators of apoptotic arm of unfolded protein response (CHOP); 330,000 tested, 0.34% active; CHO-CHOP luciferase reporter, UPR activation, luminescence; percent of tunicamycin response over DMSO baseline; activation, % at 10 µM;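 active = at 10 µM dose, activation of 40% or more, normalized to positive control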
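Test system: CHO CHOP reporter cells. Input: 500 CHO-CHOP cells per well. Medium: F12 with 10% FBS. Technique: luciferase luminescence. Measure: percent activation relative to tunicamycin control. Dosing: 10 µM compound, 0.5% DMSO. Timing: 16-18 h cell attachment, then 6 h compound exposure, 37 °C.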
Jurkat NFkB inh – inhibitors of the PMA/ionomycin-induced NF-kB reporter in Jurkat cells; PMA/ionomycin-induced NF-kB luciferase reporter, luminescence; inhibition, % at 4 µM; 330,000 tested, 0.53% active; AID 435003; in the data active = inhibition above about 50%
697 NFkB inh – inhibitors of the PMA/ionomycin-induced NF-kB reporter in 697 B cells; 697 B-cell NF-kB luciferase reporter, 16 h; 330,000 tested, 0.33% active; AID 435022; inhibition, % at 4 µM; in the data active = inhibition above about 35%
XBP1 UPR activ – activators of adaptive arm of unfolded protein response (XBP1). activation, % at 20 µM. CHO-XBP1 luciferase reporter, IRE1-XBP1 UPR activation, luminescence; percent of tunicamycin response, DMSO as zero. 330,000 tested, 0.33% active;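 active = versus positive control, 20 µM dose yields 30% or more activation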
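Material: CHO-XBP1 cells stably carrying IRE1-XBP1-driven luciferase reporter | Medium: F12 with 10% serum | Compound dosing: 20 µM single concentration, DMSO 1% | Incubation: Overnight seeding at 37 °C, 6 h compound treatment at 37 °C | Detection: Steady-Glo luminescence read | Read-out basis: % activation of reporter signal versus tunicamycin and DMSO controls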
CHOP inh – blocks CHOP induction under ER stress; CHO-K1 CHOP-promoter luciferase, tunicamycin-induced, 15-18 h; inhibition, % at 10 µM; 220,000 tested, 3.8% active; AID 2732;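 active = compounds that reduced the stress-induced luciferase reporter signal by more than about 70% of percent inhibition, limit read from the data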
Large screens that a line does not name were inactive. This is one part of a sample in which hits are shown more often than they occur.

CCCCNCC1C(Oc2ccc(Cl)cc2)C(=O)N1c1ccccc1C (centres undefined)	CHOP inh 77
O=S(=O)(c1ccc(-c2csc(Nc3ccc(F)cc3)n2)cc1)N1CCCC1	CHOP inh 90.0
CC1CCN(S(=O)(=O)c2cccc(S(=O)(=O)N3CCCC3)c2)CC1	none (no result: CHOP inh)
CC(NC(=O)COc1ccc(N(C)S(=O)(=O)c2ccccc2)cc1)c1ccccc1 (centres undefined)	none
COc1ccc(-c2cc(C(=O)NCc3ccc(Cl)cc3)no2)cc1OC	CHOP inh 73
COc1cccc(NS(=O)(=O)c2cc(C)sc2C)c1	CHOP inh 75
CC(=O)Nc1ccc(S(=O)(=O)Nc2nnc(CC(C)(C)C)s2)cc1	none
COc1ccc(-c2nn(CCC(=O)O)cc2CCC(=O)O)cc1	none
COc1ccc(-c2cc(C(=O)N/N=C/c3ccc4c(c3)OCO4)c3ccccc3n2)c(OC)c1	none
COC(=O)c1c(NC(=O)COC(=O)c2ccc(C)s2)sc2c1CCCCC2	CHOP inh 72
O=C(NCc1ccco1)/C(=C\c1ccc(F)cc1)NC(=O)c1ccco1	none (no result: CHOP inh)
O=C(Nc1cccc(Cl)c1)c1ccc(F)c(S(=O)(=O)N2CCN(c3ccccn3)CC2)c1	CHOP inh 74
N#CC1=C(N)C(C#N)(C#N)[C@H](c2ccoc2)[C@H]2CN(Cc3ccccc3)CC=C12	XBP1 UPR activ 37 (no result: CHOP inh)
CN(C)CCN(C(=O)/C=C/c1cccs1)c1nc2c(F)cc(F)cc2s1	CHOP inh 106.2
Cc1ccc(-c2nnn(CC(=O)N(Cc3cccs3)C(C(=O)NC(C)(C)C)c3ccc(C)o3)n2)o1 (centres undefined)	CHOP inh 76.2
COC(=O)c1c(NC(C)=O)sc(C(=O)Nc2ccccc2)c1C	none
Cc1ccc(C)c(-n2nnnc2SCC(=O)NCCC2=CCCCC2)c1	CHOP inh 86
O=C(CCCN1C(=O)/C(=C\c2ccccc2)SC1=S)Nc1ccc(C(=O)O)cc1	none (no result: CHOP inh)
CC(C)CC(=O)Nc1ccc2oc(-c3ccncc3)nc2c1	none
CCC(=O)N1CCCc2cc(S(=O)(=O)CCC(=O)Nc3ccccc3C)ccc21	none (no result: CHOP inh)
CCOc1ccc(-c2csc(NNC3=NCCCCC3)n2)cc1	CHOP inh 75
COc1ccc(N2C(=S)N=C(Nc3ccccc3)C23CCCCC3)cc1	CHOP inh 101.4
Cc1cccc(Nc2ncnc3onc(-c4cccc(Cl)c4)c23)c1C	none (no result: CHOP inh)
O=C(Nc1nc2ccc(Br)cc2s1)c1ccco1	none (no result: CHOP inh)
CC(=O)C1=C(O)C(=O)N(c2cc(C(C)(C)C)on2)C1c1ccc(C(C)C)cc1 (centres undefined)	CHOP inh 72.5
COc1cc(C(=O)NC2CCCCC2)ccc1OCc1ccc(Cl)cc1Cl	CHOP inh 85
CC1CCN(S(=O)(=O)c2ccc3c(c2)oc(=O)n3CC(=O)NCc2ccc3c(c2)OCO3)CC1	CHOP inh 83
Cc1ccc(NC(=O)CCc2nnc3ccc(NCc4ccco4)nn23)cc1	none (no result: CHOP inh)
CCc1cc2c(-c3ccccc3)cc(=O)oc2cc1OC(=O)c1cccs1	CHOP inh 70.4
Cc1cc(=O)n2c(C(=O)Nc3ccc(C(=O)OC(C)C)cc3)c(C(=O)Nc3ccccc3)sc2n1	CHOP inh 96
Cc1ccc(C)c(N2CCN(C(=O)Cc3cn(C)c4ccccc34)CC2)c1	CHOP inh 74.1
COc1cc(NC(=O)c2cc(C3CC3)on2)c(OC)cc1Cl	CHOP inh 84
Cc1cc(N2CCN(C(=O)c3ccco3)CC2)n2nc(-c3cccc(Cl)c3)cc2n1	CHOP inh 96
CCOC(=O)c1cnc(SCC(=O)Nc2sc(C)c(C)c2C#N)nc1N	CHOP inh 71
COc1cc(S(=O)(=O)N2CCN(Cc3ccccc3)CC2)ccc1Br	CHOP inh 78
CSc1ccc(S(=O)(=O)NCCOc2ccccc2C)cc1	CHOP inh 71.6
COc1ccccc1NC(=O)c1cc2n(n1)C(C(F)(F)F)CC(c1ccc3c(c1)OCO3)N2 (centres undefined)	CHOP inh 88
COC(=O)c1ccc(CNC(=O)COC(=O)C2CCC(C(C)(C)C)CC2)cc1 (centres undefined)	CHOP inh 93
COc1cc(C(=O)NCCC(=O)NC(C)CCc2ccccc2)cc(OC)c1OC (centres undefined)	none (no result: CHOP inh)
O=C1NN=C(c2ccccc2)CC1c1ccc(Cl)cc1Cl (centres undefined)	none
CCC(=O)NC(c1cccs1)c1cc(Cl)c2cccnc2c1O (centres undefined)	none
O=C(CCN1C(=O)/C(=C/c2ccccc2)SC1=S)Nc1cccnc1	none (no result: CHOP inh)
CCc1ccc(OCC(=O)N/N=C(\C)c2ccc(OC(F)F)cc2)cc1	CHOP inh 78.3
CCCCNC(=O)c1cc2c(=O)n(CC)c3ccccc3c2s1	none (no result: CHOP inh)
C/C(=C/CCC(C)[C@H]1CC[C@@]2(C)C3=C(CC[C@]12C)[C@@]1(C)CCC(=O)C(C)(C)[C@@H]1CC3)C(=O)O (some centres undefined)	CHOP inh 74 (no result: CHOP UPR activ, Jurkat NFkB inh, 697 NFkB inh, XBP1 UPR activ)
CN1CCN(C(=O)CCCOc2cc(=O)n(C)c3ccccc23)CC1	none
Cc1cccc(C)c1NC(=O)NCc1ccco1	none
O=C1NC(Cc2ccccc2)C(=O)Nc2ccc(Br)cc21 (centres undefined)	none (no result: CHOP inh)
Cc1ccc(C(=O)NC(=S)Nc2ccc(Oc3ccc(Cl)cc3)cc2)cc1	none
CCOC(=O)c1cc(CC)sc1N1C(=O)CC(Sc2ccccc2C(=O)O)C1=O (centres undefined)	none
COC(=O)c1cc(OC)c(OC)cc1NC(=O)c1cccc(C)c1	CHOP inh 70
O=C(CN1CCN(S(=O)(=O)N2CCCCC2)CC1)Nc1cc(Cl)ccc1Cl	none (no result: CHOP inh)
Clc1ccc(-c2nc3ccccc3n2OCc2ccccc2)cc1	CHOP inh 80.5
COc1ccccc1Nc1ncnc2c1cnn2-c1cccc(C)c1	none
CCCn1c(SCC#N)nc2c(c1=O)C1(CCCC1)Cc1ccccc1-2	none
O=C1NC(=Nc2ccc3ccccc3c2)S/C1=C/c1ccco1	CHOP inh 86
Cc1ccc(-c2cc(C(=O)OCC(=O)Nc3ncc(C(F)(F)F)cc3Cl)c3ccccc3n2)cc1	CHOP inh 83

Screening results deposited in PubChem by several laboratories.
